Source: the RNAGym collection of RNA variant scans (doi:10.1126/science.aae0568)
Variants at the floor of the assay were thinned out.

B1: tRNA (parent)
chain: GUUCCGUUGGCGUAAUGGUAACGCGUCUCCCUCCUAAGGAGAAGACUGCGGGUUCGAGUCCCGUACGGAACG

Variants of: B1
Experiment: yeast fitness relative to wild type (ratio to wild type); higher = fitter; tRNA-Arg(CCU), competitive growth, 37 C, YPD
Method in brief: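 Genotype frequency changes were the basis for Darwinian fitness relative to wild type. The frequencies came from 100-nucleotide paired-end sequencing of gene amplicons from the start population and each end population of pooled yeast strains with tRNA-Arg(CCU) gene variants at the native locus. Competition ran in YPD at 37°C for 24 hours in six replicates, genotypes needed ≥ 100 starting reads, and estimates < 0.5 were set to 0.5.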

Variant	yeast fitness
GUUCCGUUGGAGUAAUGGUAACGCGUCUCCCUCCUAAGGAAAAGACUGCGGGUUCAAGUCCAGUACGGAACG	≤ 0.5
GUUCCGUUGGAGUAAUGGUAACGCGUCUCCCUCCUAAGGAGAAGACUGCCGGUUCGAGUUCCGUACGGACCG	≤ 0.5
GUUCCGUUGGAGUAAUGGUAACGCGUCUCCCUCCUAAGGAGAAGACUGGGGGUUCGAGUCCCGUACGGUACG	0.585
GUUCCGUUGGAGUAAUGGUAACGCCUCACCCUCCUAAGGUGAAGACUGCGGGUUCGAGUCCCGUACGGAACG	0.752
GUUCCGUUGGAGUAAUGGUAACGCGUCUCCCUCCUAAGGAGAAGACUGCGGCUUCGAGUCGCGUACGGAACG	0.618
GUUCCGUUGGAGUAAUGGUAACGCGUCUCCCUCCUAAGGAGAAGAUUGCGGGUUCGAGUCCAGUCCGGAACG	≤ 0.5
GUUCCGUUGGACUAAUGGUAACGCGUCUCCCUCCUAAGGAGAAGACUGCGGGGUCGAGUCCCGUUCGGAACG	≤ 0.5
GUUCCGUUGGAGUAAUGGUAACGCGUCUCCCUCCUAAGGAGAAGACUGCGGGUUCGAGUCCAGUCCGGAACG	≤ 0.5
GUUCCGUUGGAGUAAUGGUAACGCGUCUCCCUCCUAAGGAGAAGACUGCGGAUUCGAGUCCUGUACGGAACG	≤ 0.5
GUUCCGUUGGAGUAAUAGUAACGCGUCUCCCUCCGAAGGAGAAGACUGCGGGUUCGAGUCCCGUACGGAACG	≤ 0.5
GUUCCGUUGGAGUAAUGGUAACGCGUCUCCCUCGUAAGGAGAGGAGUGCGGGUUCGAGUCCCGUACGGAACG	0.708
GUUCCGUUGGAGUAAUGGUAACGCGUCUCCCUCCUAAGGAAAAGUCUGCGGGUUCCAGUCCCGUACGGAACG	≤ 0.5
GUUCCGUUGGAGUAAUGGUAACGCCUCUUCCUCCUAAGGAGAAGACUGCGGGUUCGAGUCCAGUACGGAACG	≤ 0.5
GUUCCGUUGGAGUAAUGGUAACGCGUCUCCCUCCUAAGGACAAGACUGCGGGUUCGAGUCCCGUACGGAACG	0.714
GUUCCGUUGGAGUAAUGGUAACGCGUCUCCCUCCUAAGGAGAAGACUGAGGGUUCGAGUCGCGUACGGAACG	0.53
GUUCCGUUGGAGUAAUGGUAACGCGUCUCCCUCGUAAGGAGAAGACUGCGGGUUCGAGUCCCGUUCGGAACG	≤ 0.5
GUUCCGUUGGAGUAAUGGUAACGCGUCUCCCUCCUAAGGAGAAGACUGUGGGUUCGAGUCCCGUACGGAACG	0.658
GUUCCGUUGGAGUAAUGGUAACGCGUCUCCCUCCUAAGGAGAAGACUGGGGGUUCGAGUCCCGUACGGAACG	0.782
GUUCCGUUGGAGUAAUGAUAACGCGUCUCCUUCCUAAGGAGAAGACUGCGGGUUCGAGUCCCGUACGGAACG	0.535

Variant	yeast fitness
GUUCCGUUGGAGUAAUGGUAACGCGUCUCCCUCCUAAGGAGAAGACUGCGCGUUCGAGUCCCGUACGGAACG	0.585
GUUCCGUUGGAGUAAUGGUAACGCGUCUCCCUCCUAAGAAGAAGACUGCGGGUUCGAGUCCCGUACGGAACG	0.63
GUUCCGUUGGAGUAAUGGUAACGCGUCUCCCUCCUAAGGAGAAGACUGCGGGUUCGAAUCCCGUACGAUUCG	≤ 0.5
GUUCCGUUGGAGUAAUGAUAACGCGUCUCCCUCCUGAGGAGCAGACUGCGGGUUCGAGUCCCGUACGGAACG	0.711
GUUCCGUUGGAGUAAUGGUAACGCCUCUUCCUCCUAAGGAGAAGACUGUGGGUUCGAGUCCCGUACGGAACG	≤ 0.5
GUUCCGUUGGAGUAAUGGUAACGCAUCUCCCUCCUAAGGAGAAGACUGCGGGUUCGACUCCCGUGCGGAACG	0.568
GUUCCGUUGGAGUAAUGGUAACGCGUCUCCCUCCUAAGGAGAAGACUGCGGGUUCAAGUCCCGUACGGAACG	0.739
GUUCCGUUGGAGUAAUGGUAACGCGUCUCCCUCCUAAGGAGAAGACUGCGGGUUCCAGUCCCGUACGGAACG	≤ 0.5
GUUCCGUUGGAGUAAUGGUAACGCGUCUCCCUCCUAAGGAGAAGACUGCGGGUUCGAGUCCCGUACCGAACG	0.574
GUUCCGUUGGAGUAAUGGUAACGCGUCUCCCUCCUAAGGAGAAGACUGCGGGUUCGAGUCCCGUACAGAACG	0.555
GUUCCGUUGGAGUAAUGCUAACGCGUCUCCCUCCUAAGGAGAAGACUGCGGGUUCGAGUCCCGUACGGAACG	≤ 0.5
GUUCCGUUGGAGUAAUGGUAACGCCUCUUCCUCCUAAGGAGAUGACUGCGGGUUCGAGUCCCGUCCGGAUCG	≤ 0.5
GUUCCGUUGGAGUAAUGGUAACGCGUCUCCCUCCUAAGGAAAAGACUGCGGGUUCGCGUCCCGUACGGAACG	≤ 0.5
GUUCCGUUGGAGUAAUGGUAACGCGUCUCCCUCCUAAGGAGAAGACUGCGAGUUCGAGACCCGUACGGAACG	≤ 0.5
GUUCCGUUGGAGUAAUUGUGACGCGUCUCCAUCCUAAGGAGAAGACUGCGGGUUCGAGUCCCGUACGGAACG	≤ 0.5
GUUCCGUUGGAGUAAUGGUAACGCGUCUCCCUCUUAAGGAGAAGACUGCGGGUUCGAGUCCCGUACGGAACG	0.552
GUUCCGUUGGAGUAAUAGUAACGCGUCUCCCUCCGAAGGAGAAGACUGCGGGUUCGAGCCCCGUACGGAACG	0.568
GUUCCGUUGGAGUAAUGAUAACGCGUCUCCCUCCUAAGGAGAAGACUGCGGGUUCGAGUCCCGUACGAAACG	≤ 0.5
